# According to PMC2612038 (Journal of molecular biology, 2008):
# “Also recorded” adds a separate entry of the source. Read-outs that look alike come from different tables or passages of the source.
# Legend:
# [1] = tested on: Hdm2-ABD lacking the H1 and/or H2 segments; assay: CD co-assembly of A1-mini with Hdm2-ABD lacking H1 and/or H2 segments; assay type: binding, human; conditions: deletion of the H1 and/or H2 segments (Suppl. Fig. 1)
# [2] = tested on: Arf-null NIH 3T3 mouse fibroblasts; assay: BrdU incorporation / cell cycle arrest assay after nuclear micro-injection; assay type: cell-based; conditions: peptide 2–4 mg/ml, BrdU 10 μM, 8 hours, 3 independent experiments
# [3] = tested on: 15N-Hdm2-ABD; assay: 2D 1H-15N HSQC NMR of 15N-Hdm2-ABD with Arf peptide; assay type: binding, human
# Summary of the method: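 15N-Hdm2-ABD was expressed in E. coli in MOPS minimal medium with 15NH4Cl and purified. […] Combined shift perturbation: Δδ1H/15N = [(Δδ1HN)² + 0.0289·(Δδ15NH)²]^1/2, each difference taken as bound minus free.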
# [4] = Solubility; assay type: physicochemical; conditions: co-assemblies with Hdm2-ABD
# [5] = Structure in isolation; assay type: physicochemical; conditions: for structure in isolation: absence of oppositely charged partner
# Summary of the method: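 Uniformly 13C/15N-labelled Hdm2-ABD (2 mM) was studied in 10 mM sodium phosphate, 10 mM NaCl, 0.01% azide, 6% D2O, pH 6.0, 25 °C. Backbone assignments came from HSQC, CT-HNCA, CT-HN(CO)CA, HNCACB and CBCA(CO)NH spectra, and side chains from C(CO)NH- and H(CCO)NH-TOCSY. 1H was referenced to external TSP, with 13C/15N referenced indirectly.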
# [6] = Sedimentation velocity AUC of the isolated polypeptide; assay type: physicochemical
# Summary of the method: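 Sedimentation velocity was run at 50,000 rpm and 20 °C, with Rayleigh interference scans every 1 min. Samples were dialysed into 10 mM sodium phosphate pH 6.0 with 10 mM NaCl (150 mM for high ionic strength), and the dialysate was the reference. Analysis used c(s) with maximum-entropy regularisation (p = 0.7, n = 100), with s from main-peak integration and weight-average f/f0. c(M) came from c(s). c(s, f/f0) used an f/f0 grid of 1.2–2.2 and s of 0.1–5 S.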
# [7] = tested on: Mdm2; assay: Nucleolar co-localization with endogenous Mdm2 after nuclear micro-injection; assay type: cell-based, mouse; conditions: for cells with co-localization with Mdm2 in nucleoli: 0.5 mg/mL TR-A1-mini injected into nuclei, 4 hour recovery, anti-mdm2 2A10
# [8] = cited from earlier work
# [9] = cited from earlier work; remark: listed apart in the source
# [10] = Pulsed magnetic field gradient/diffusion NMR of free Hdm2-ABD; assay type: physicochemical; conditions: 1 mM 15N-Hdm2-ABD, 10 mM sodium phosphate, 10 mM NaCl, pH 6; dioxane standard
# Summary of the method: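 Diffusion was recorded at 600 MHz on 1 mM 15N-Hdm2-ABD in 10 mM sodium phosphate, 10 mM NaCl, pH 6. A 15N-filtered BPP-MAXY-D sequence gave 1D spectra across gradient strengths of 1–60 G cm−1. Dioxane served as internal standard to normalise for solution conditions. Equivalent unfolded chain length was estimated from Rh = (2.21 ± 1.07)N^(0.57 ± 0.02).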
# [11] = tested on: nucleoli of Arf-null NIH 3T3 mouse fibroblasts; assay: Nucleolar localization after nuclear micro-injection; assay type: cell-based; conditions: 0.5 mg/mL TR-A1-mini injected into nuclei; 33/42 cells; 4 hour recovery
# [12] = tested on: 15N-Hdm2-ABD; conditions: 3 equivalents; cited from earlier work
# [13] = tested on: mouse fibroblasts; conditions: cited from earlier work
# [14] = tested on: Mdm2; conditions: cited from earlier work
# [15] = target: Hdm2-ABD (Homo sapiens, UniProt Q00987); conditions: cited from earlier work
# [16] = tested on: 15-residue peptide containing the H1 segment of Hdm2; conditions: cited from earlier work
# [17] = target: Arf-binding domain of Hdm2 (Hdm2-ABD), residues 210-304 (human, UniProt Q00987 210-304); assay: circular dichroism
# [18] = 0.5 mM, 20 °C, 10 mM sodium phosphate pH 6.0, 10 mM NaCl, c(s) model
# Sequence of Hdm2-ABD (Q00987 210-304): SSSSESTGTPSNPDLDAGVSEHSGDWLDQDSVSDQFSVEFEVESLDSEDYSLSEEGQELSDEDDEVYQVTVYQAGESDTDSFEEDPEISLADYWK
# Sequence of Arf-binding domain of Hdm2 (Hdm2-ABD), residues 210-304 (Q00987 210-304): as above
molecule,measurement,setting,value
CC(C)C[C@H](NC(=O)[C@H](Cc1ccccc1)NC(=O)[C@H](CCCNC(=N)N)NC(=O)[C@H](CCCNC(=N)N)NC(=O)CN)C(=O)N[C@H](C(=O)N[C@H](C(=O)N[C@H](C(=O)N[C@@H](CCCNC(=N)N)C(=O)O)C(C)C)[C@@H](C)O)C(C)C [A1-mini],co-assembly with Hdm2-ABD deletion variants,[1],complete abrogation of co-assembly
same,inhibition of BrdU incorporation / cell cycle arrest,[2],did not cause cell cycle arrest; also recorded: No significant differences in the percentage of cells undergoing DNA replication
same,"Δδ13Cα, 1H-1H NOE and heteronuclear NOE differences of 15N-Hdm2-ABD","[3]; absence vs presence of A1-mini, data not shown",significant differences in these parameters were not detected
same,1H-15N HSQC resonance intensities of 15N-Hdm2-ABD,[3]; in presence of four-fold molar excess A1-mini (Suppl. Fig. 5B),significant reduction in the intensity; also recorded: reduced significantly
same,solubility of peptide/Hdm2-ABD co-assemblies,[4],> 1000 µM
same,structure in isolation,[5],intrinsically unstructured
same,"sedimentation state, isolated","[6]; AUC, data not shown",sedimented as a monomer
same,cells with co-localization with Mdm2 in nucleoli,[7],7%
(AEAEAKAK)2,self-assembly,[8],self-assembled into β-strand-rich structures with fibrilar characteristics
Hdm2-ABD: Hdm2 domain spanning residues 210-304 (Arf-binding domain),structure in isolation,[9],intrinsically unstructured in isolation
same,"radius of hydration (Rh), free",[10],25.7 Å
same,structure in isolation,[5],intrinsically unstructured
same,secondary 13Cα chemical shift values (Δδ13Cα),"[5]; free Hdm2-ABD, pH 6.0, 25 °C (Suppl. Fig. 7B)",close to zero
same,"frictional ratio (f/f0), isolated",[6]; [18],2.18
same,"sedimentation coefficient (s), isolated",[6]; [18],1.0 S
same,"molecular mass by AUC, isolated","[6]; 0.5 mM, 20 °C, pH 6.0, 10 mM NaCl","~ 10,900 Da"
N-CGGGGGRRFLVTVR-C [TR-A1-mini],inhibition of BrdU incorporation / cell cycle arrest,[2],did not inhibit the incorporation of bromo-deoxyuridine (BrdU) into DNA
same,injected cells with nucleolar localization,[11],79%
same,cells with co-localization with Mdm2 in nucleoli,[7],7%
same,cells with nucleoplasmic Mdm2 and nucleolar TR-A1-mini localization,"[7]; Fig. 5, nuclear injection",93%
"mArf-N37: 37-residue intrinsically unstructured N-terminal fragment of p19^Arf (MGRRFLVTVRIQRAGRPLQERVFLVKFVRSRRPRTAS; UniProt Q64364 1-37, looked up, fragment)",effect on 15N-Hdm2-ABD resonances,[12],broaden beyond detection
same,cell cycle arrest,[13],exhibited cell cycle arrest activity in vivo
same,p53-dependent cell cycle arrest,[13]; mouse fibroblasts,caused p53-dependent cell cycle arrest in mouse fibroblasts
same,binding to Mdm2,[14],bound to Mdm2
same,co-assembly with Mdm2 in nucleoli,[14]; in cells,co-assembled specifically with Mdm2 in nucleoli
same,structure in isolation,[9],intrinsically unstructured in isolation
same,Hdm2-ABD concentration at which complete conversion to β-strand occurs,[15]; 1 molar equivalent of peptide,≥ 10 µM
"residues 1-15 of p14^Arf: peptide corresponding to residues 1-15 of p14^Arf (MVRRFLVTLRIRRAC; UniProt Q8N726 1-15, looked up, fragment)",assembly with 15-residue H1 peptide of Hdm2,[16],irreversibly assembled into bi-molecular oligomers
same,irreversible assembly into bi-molecular oligomers with Hdm2-ABD,[15],irreversibly assembled into bi-molecular oligomers
"residues 1-15 of p19^Arf: peptide from the N-terminus of p19^Arf spanning residues 1-15 (MGRRFLVTVRIQRAG; UniProt Q64364 1-15, looked up, fragment)",binding to Hdm2-ABD,[15],bound to Hdm2-ABD
"GRRFLVTVR [A1-mini, peptide of residues 2-10 of mouse Arf (p19Arf)]",Kd,[17],~200 µM
